Laboratory results published in ChEMBL document CHEMBL1153518 (J Med Chem, 2009).

Columns and labels:
HEL = test: Cytotoxicity against HEL cells assessed as inhibition of cell proliferation; format: cell-based; conditions: Homo sapiens
[1] = tested on: Human immunodeficiency virus 2; test: Antiviral activity against HIV2 ROD infected in human CEM cells assessed as inhibition of virus-induced cytopathicity after 4 days; format: functional, organism-based; conditions: Human immunodeficiency virus 2, ISOLATE ROD, CCRF-CEM, 96 h
Summary of the method: (§1)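 Human CEM cells (~3 × 10^5 cells/mL) infected with 100 CCID50 per mL of HIV-1(IIIB) or HIV-2(ROD), then seeded into wells holding compound dilutions. Incubated 4 days at 37°C. Giant cell formation was scored microscopically.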

Human alphaherpesvirus 1 [2] = test: Antiviral activity against acyclovir […]-resistant thymidine kinase-deficient HSV1 KOS infected in HEL cells assessed as inhibition of virus-induced cytopathicity; format: functional, organism-based; conditions: Human alphaherpesvirus 1, KOS
Summary of the method: (§2)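 Confluent human embryonic lung fibroblast monolayers inoculated with 100 CCID50 virus. After 1–2 h adsorption, residual virus was removed and cultures were incubated with varying compound concentrations. Cytopathicity was scored once untreated infected controls reached full cytopathicity.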

[3] = tested on: Human immunodeficiency virus 1; test: Antiviral activity against HIV1 3B/Lai infected in human CEM cells assessed as inhibition of virus-induced cytopathicity after 4 days; format: functional, organism-based; conditions: Human immunodeficiency virus 1, 3B/Lai, CCRF-CEM, 96 h; summary of the method: as §1
CCRF-CEM = test: Cytotoxicity against human CEM cells assessed as decrease in cell viability; format: cell-based
Human alphaherpesvirus 1 [4] = test: Antiviral activity against HSV1 KOS infected in HEL cells assessed as inhibition of virus-induced cytopathicity; format: functional, organism-based; conditions: Human alphaherpesvirus 1, KOS; summary of the method: as §2
Human alphaherpesvirus 2 = test: Antiviral activity against HSV2 G infected in HEL cells assessed as inhibition of virus-induced cytopathicity; format: functional, organism-based; conditions: Human alphaherpesvirus 2, strain G; summary of the method: as §2
[5] = Cytotoxicity against HEL cells assessed as concentration required to cause alteration in cell alteration by microscopically; format: cell-based; conditions: human
MT4 [6] = test: Cytotoxicity against human MT4 cells assessed as inhibition of cell proliferation; format: cell-based
MT4 [7] = test: Cytotoxicity against human MT4 cells assessed as decrease in cell viability; format: cell-based
Summary of the method: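 MT-4 viability was measured by automated propidium iodide-based cell counting, enumerating total and dead cells in untreated and compound-treated cultures.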

[8] = tested on: Human immunodeficiency virus 1; test: Antiviral activity against HIV1 3B/Lai infected in human MT4 cells assessed as suppression of p24 production after 3 days; format: functional, organism-based; conditions: Human immunodeficiency virus 1, 3B/Lai, MT4, 72 h
Summary of the method: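 MT-4 cells (1 × 10^4 cells/mL) in fresh medium infected with X4LAI.04 stock, 10 μL (0.7 ng p24) per mL of cell suspension. Mixed with medium carrying compound dilutions and kept at 37°C. After 3 days, p24 was measured in culture supernatants.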

Compound | IC50 (HEL) [µM] | EC50 [1] [µM] | EC50 (Human alphaherpesvirus 1 [2]) [µM] | EC50 [3] [µM] | IC50 (CCRF-CEM) [µM] | EC50 (Human alphaherpesvirus 1 [4]) [µM] | EC50 (Human alphaherpesvirus 2) [µM] | MCC [5] [µM] | CC50 (MT4 [6]) [µM] | IC50 (MT4 [7]) [µM] | EC50 [8] [µM]
CC(C)(NP(=O)(OCCOCn1cnc2c(=O)[nH]c(N)nc21)Oc1cccc2ccccc12)C(=O)OCc1ccccc1 (stereo not drawn) | > 100 | 79 | 3.2 | ≥ 100 | > 100 | 2.4 | 1.6 | > 50 |  |  | 
CN(C)/C=N/c1nc2c(ncn2COCCOP(=O)(NC(C)(C)C(=O)OCc2ccccc2)Oc2cccc3ccccc23)c(=O)[nH]1 (stereo not drawn) |  | > 20 |  | > 20 | 40 |  |  |  | 45 | 140 | 15
CCCOC(=O)[C@H](C)NP(=O)(OCCOCn1cnc2c(=O)[nH]c(N)nc21)Oc1cccc2ccccc12 (stereo partly drawn) | 68 | 24 | 16 | 6.6 |  | 5.5 | 1.9 | ≥ 50 |  |  | 10
C[C@H](NP(=O)(OCCOCn1cnc2c(=O)[nH]c(N)nc21)Oc1cccc2ccccc12)C(=O)OC(C)(C)C (stereo partly drawn) | > 100 | > 100 | > 100 | > 100 | > 100 | > 100 | 50 | > 50 | > 150 | > 150 | > 150
COC(=O)[C@@H](NP(=O)(OCCOCn1cnc2c(=O)[nH]c(/N=C/N(C)C)nc21)Oc1cccc2ccccc12)C(C)C (stereo partly drawn) |  | > 100 |  | > 100 | > 100 |  |  |  | > 150 | > 150 | > 150
COC(=O)[C@H](C)NP(=O)(OCCOCn1cnc2c(=O)[nH]c(N)nc21)Oc1ccccc1 (stereo partly drawn) |  | 26 | 79 | 17 |  | 20 | 16 | > 100 |  |  | 15
CN(C)/C=N/c1nc2c(ncn2COCCOP(=O)(NC(C)(C)C(=O)OCc2ccccc2)Oc2ccccc2)c(=O)[nH]1 (stereo not drawn) |  | > 100 |  | > 100 | > 100 |  |  |  | > 150 | > 150 | 70
CCOC(=O)[C@@H](NP(=O)(OCCOCn1cnc2c(=O)[nH]c(N)nc21)Oc1cccc2ccccc12)C(C)C (stereo partly drawn) |  | > 100 | 42 | > 100 | > 100 | 51 | 32 | > 100 |  |  | 
COC(=O)[C@@H](NP(=O)(OCCOCn1cnc2c(=O)[nH]c(N)nc21)Oc1cccc2ccccc12)C(C)C (stereo partly drawn) |  | > 100 | > 100 | > 100 | > 100 | > 100 | > 100 | > 100 |  |  | 
CN(C)/C=N/c1nc2c(ncn2COCCOP(=O)(Oc2ccccc2)N2CCC[C@H]2C(=O)OCc2ccccc2)c(=O)[nH]1 (stereo partly drawn) |  | > 20 |  | > 20 | 45 |  |  |  | 90 | > 150 | 30
Nc1nc2c(ncn2COCCOP(=O)(NCC(=O)OCc2ccccc2)Oc2ccccc2)c(=O)[nH]1 (stereo not drawn) |  | > 100 | 9 | > 100 | > 100 | 3 | 0.8 | > 100 |  |  | 
CCOC(=O)[C@H](C)NP(=O)(OCCOCn1cnc2c(=O)[nH]c(N)nc21)Oc1cccc2ccccc12 (stereo partly drawn) | > 100 | 42 | 32 | 12 | 32 | 32 | 9.5 | > 150 | > 150 | 12 | 1.7
CC(C)C[C@H](NP(=O)(OCCOCn1cnc2c(=O)[nH]c(N)nc21)Oc1ccccc1)C(=O)OCc1ccccc1 (stereo partly drawn) |  | > 20 | 1.4 | > 20 | > 20 | 0.8 | 0.7 | > 100 | 17 | > 150 | 0.8
C[C@H](NP(=O)(OCCOCn1cnc2c(=O)[nH]c(N)nc21)Oc1ccccc1)C(=O)OCc1ccccc1 (stereo partly drawn) | 91 | 11 | 15 | 16 | 42 | 8 | 4 | > 50 | > 150 | 33.8 | 5.7
COC(=O)[C@H](NP(=O)(OCCOCn1cnc2c(=O)[nH]c(N)nc21)Oc1cccc2ccccc12)C(C)C (stereo partly drawn) |  | > 100 | > 100 | > 100 | > 100 | > 100 | > 100 | > 100 |  |  | 
CC(C)(NP(=O)(OCCOCn1cnc2c(=O)[nH]c(N)nc21)Oc1ccccc1)C(=O)OCc1ccccc1 (stereo not drawn) |  | > 100 | 5.5 |  | > 100 | 1.4 | 0.8 | > 100 | > 150 | > 150 | 7
Nc1nc2c(ncn2COCCOP(=O)(Oc2ccccc2)N2CCC[C@H]2C(=O)OCc2ccccc2)c(=O)[nH]1 (stereo partly drawn) | > 100 | > 20 | > 100 | > 20 | > 100 | > 100 | > 100 | > 100 |  |  | 
Nc1nc2c(ncn2COCCO)c(=O)[nH]1 [ACYCLOVIR] |  | > 250 |  | > 250 | > 250 |  |  | > 100 | > 250 | > 250 | 
CC(C)OC(=O)[C@H](C)NP(=O)(OCCOCn1cnc2c(=O)[nH]c(N)nc21)Oc1ccccc1 (stereo partly drawn) | > 100 | > 100 | 27 |  | > 100 | 10 | 8.5 | > 50 | > 150 | > 150 | > 150
CC(C)OC(=O)[C@H](C)NP(=O)(OCCOCn1cnc2c(=O)[nH]c(N)nc21)Oc1cccc2ccccc12 (stereo partly drawn) | > 100 | 12 | ≥ 45 | 6.2 | 36 | 15 | 10 | > 50 | > 150 | 72.5 | 5.4
CC(C)[C@H](NP(=O)(OCCOCn1cnc2c(=O)[nH]c(N)nc21)Oc1ccccc1)C(=O)OCc1ccccc1 (stereo partly drawn) |  | > 50 | 7.5 | > 50 | ≥ 100 | 2 | 0.85 | > 100 |  |  | 
C[C@@H](NP(=O)(OCCOCn1cnc2c(=O)[nH]c(N)nc21)Oc1ccccc1)C(=O)OCc1ccccc1 (stereo partly drawn) |  | > 250 | 23 |  | ≥ 250 | 2 | 1.4 | > 100 |  |  | 
C[C@H](NP(=O)(OCCOCn1cnc2c(=O)[nH]c(N)nc21)Oc1cccc2ccccc12)C(=O)OCc1ccccc1 (stereo partly drawn) | 20 | 8.9 | 10 | 15 |  | 2 | 1.4 | ≥ 20 |  | > 150 | 0.8
Nc1nc2c(ncn2COCCOP(=O)(NC(Cc2ccccc2)C(=O)OCc2ccccc2)Oc2ccccc2)c(=O)[nH]1 (stereo not drawn) | 87 | 34 |  | 26 |  | 17 | 8 | > 50 |  |  | 16
COC(=O)[C@H](C)NP(=O)(OCCOCn1cnc2c(=O)[nH]c(N)nc21)Oc1cccc2ccccc12 (stereo partly drawn) | > 100 | 13 | 79 | 10 |  | 16 | 10 | > 50 | > 150 | 18.7 | 4.7
C[C@H](NP(=O)(OCCOCn1cnc2c(=O)[nH]c(N)nc21)Oc1ccc(F)cc1)C(=O)OCc1ccccc1 (stereo partly drawn) |  | > 20 | 1.5 |  | 76 | 0.9 | 0.5 | > 100 |  |  | 
CC[C@H](C)[C@H](NP(=O)(OCCOCn1cnc2c(=O)[nH]c(N)nc21)Oc1ccccc1)C(=O)OCc1ccccc1 (stereo partly drawn) |  | > 20 | 1.4 | > 20 |  | 1.1 | 1.1 | > 100 |  |  | 
